Source: ChEMBL document CHEMBL1141159, “Design, synthesis, and antiviral activity of 2'-deoxy-2'-fluoro-2'-C-methylcytidine, a potent inhibitor of hepatitis C virus replication” (2005)

What was measured:
Assay type in all cases: functional
[1] = test system: Huh-7; assay: Cytotoxic concentration against HCV replication RNA levels in Huh7 cells determined by HCV replicon assay; details: Homo sapiens
Method in brief: (§1)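 Cytotoxicity (CC50) read by MTS colorimetric cell-proliferation assay after 4 days of compound exposure.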

[2] = Cytotoxic concentration against bovine viral diarrhea virus (BVDV) in MDBK cells; details: Bos taurus; method in brief: as §1
[3] = test system: Huh-7; assay: Effective concentration required to reduce HCV replication RNA levels in Huh7 cells by 90% determined by HCV replicon assay; details: Homo sapiens
Method in brief: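 Subgenomic HCV replicon cells were treated with compound, and HCV RNA was quantified by real-time quantitative RT-PCR to derive the concentration giving 90% reduction.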

[4] = Effective concentration required to reduce cytopathic effects caused by bovine viral diarrhea virus (BVDV) in MDBK cells by 90%; details: Bos taurus

Compound: C[C@@]1(F)[C@H](O)[C@@H](CO)O[C@H]1n1ccc(N)nc1=O
- CC50 [1]: > 100 µM
- CC50 [2]: > 100 µM
- EC90 [3]: 5.4 µM
- EC90 [4]: > 100 µM

Compound: C[C@@]1(O)[C@H](O)[C@@H](CO)O[C@H]1n1ccc(N)nc1=O
- CC50 [1]: > 100 µM
- CC50 [2]: > 100 µM
- EC90 [3]: 19 µM
- EC90 [4]: 2.3 µM

Compound: Nc1ccn([C@@H]2O[C@H](CO)[C@@H](O)[C@@H]2F)c(=O)n1
- CC50 [1]: > 100 µM
- CC50 [2]: > 100 µM
- EC90 [3]: 6.5 µM
- EC90 [4]: > 100 µM

Compound: C[C@@]1(F)[C@H](O)[C@@H](CO)O[C@H]1n1ccc(=O)[nH]c1=O
- CC50 [1]: > 100 µM
- CC50 [2]: > 100 µM
- EC90 [3]: > 100 µM
- EC90 [4]: > 100 µM
